Assay results of several laboratories.
Lines come from different studies, so protocols differ.

CC(C)Oc1cccc(-c2cnc(N3CCC(C(N)=O)CC3)s2)c1  concentration (male Swiss mouse, plasma; oral, 30 mg/kg, 8 h, single dose): 8.49 ng/mL
CC(C)(Nc1nc(-c2ccccn2)nc2ccccc12)c1ccccn1  concentration (female BALB/c mouse, plasma; oral, 50 mg/kg, 2 h): 4230 ng/mL
CC(C)(O)c1ccccc1-c1ccc2[nH]c(/C=C/c3ccc(C(F)(F)F)cc3)nc2c1  MRT (male human, plasma; oral, 15 mg, single dose, fasted, healthy volunteers): 84 h
c1cnc2ccc(Nc3nc(NC4CC4)c4nc[nH]c4n3)cc2c1  MRT(0-t) (human, plasma; oral, 100 mg/m², patients): 8.1 h
O=c1nc(N2CCN(CC3CCCCC3)CC2)sc2c([N+](=O)[O-])cc(C(F)(F)F)cc12  concentration (CD-1 mouse, plasma; intravenous, 10 mg/kg, 4 h): 139 ng/mL
CC(C)(C)c1ccc(O)c(CN(Cc2cc(C(C)(C)C)ccc2O)C2CCC(NC(N)=O)CC2)c1 (centres unmarked)  half-life (male C57BL/6 mouse, plasma; intraperitoneal, 5 mg/kg, single dose): 2.4 h
O=C(O)C1CCN(c2ncc(-c3ccc4c(c3)OCCCO4)s2)CC1  concentration (male Swiss mouse, plasma; oral, 30 mg/kg, 4 h, single dose): 3890 ng/mL
CC(C)CN(C[C@@H](O)[C@H](Cc1ccccc1)NC(=O)O[C@H]1CO[C@H]2OCC[C@H]21)S(=O)(=O)c1ccc(N)cc1  concentration (BALB/c mouse, brain; intravenous, 2.5 mg/kg, 6 h): 1.36 ng/g
